In ChEMBL document CHEMBL1255465, “Persistence of uropathogenic Escherichia coli in the face of multiple antibiotics” (Antimicrob Agents Chemother, 2010):
The source made the active and inactive calls. The rule behind the calls is not given here.

Key:
5637 [1] = assay: Cytotoxicity against human 5637 cells assessed as mild induction of cell death by LDH release assay; format: cell-based
Escherichia coli [2] = assay: Antibacterial activity against uropathogenic Escherichia coli UTI89 infected in human 5637 cells assessed as decrease in intracellular bacterial level at 200 to 300 ug/ml after 12 hrs by serial dilution method; format: functional, organism-based
How it was run: (§1)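 Confluent 5637 monolayers in triplicate infected with UTI89 (24-h static LB culture, type 1 pili) at MOI ~15 and spun 600 × g for 5 min. After 2 h: gentamicin 100 μg/ml for 2 h, then 10 μg/ml for 14 h. Then 12 h with drug at two concentrations. Cells lysed in 0.4% Triton X-100 and plated on LB agar. Titers expressed relative to 800 μg/ml gentamicin. ≥3 independent assays.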

5637 [3] = assay: Cytotoxicity against human 5637 cells assessed as mild induction of cell death by trypan blue exclusion assay; format: cell-based
How it was run: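 Integrity of 5637 cells after drug treatment assessed by 0.4% trypan blue exclusion, following a standard protocol.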

Escherichia coli [4] = assay: Antibacterial activity against uropathogenic Escherichia coli UTI89 assessed as degradation of preexisting biofilm after 24 hrs by microscopy; format: functional, organism-based
How it was run: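 UTI89 diluted 1:100 into M9 medium and grown statically 48 h at 37°C in microtiter wells. Nonadherent cells removed, fresh M9 ± drug added for 24 h, using the higher of two tested concentrations. Viable bacteria in biofilms visualized by Live/Dead BacLight staining and microscopy.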

Escherichia coli [5] = assay: Antibacterial activity against uropathogenic Escherichia coli UTI89 infected in human 5637 cells assessed as decrease in intracellular bacterial level at 1000 to 3000 ug/ml after 12 hrs by serial dilution method; format: functional, organism-based; how it was run: as §1
Escherichia coli [6] = assay: Antibacterial activity against uropathogenic Escherichia coli UTI89 infected in human 5637 cells assessed as decrease in intracellular bacterial level at 250 to 300 ug/ml after 12 hrs by serial dilution method; format: functional, organism-based; how it was run: as §1
Escherichia coli [7] = conditions: UTI89, Urothelium, 2 mg/kg
Escherichia coli [8] = assay: Antibacterial activity against uropathogenic Escherichia coli UTI89 isolated from urine samples of infected CBA/J mouse after 24 hrs by disk diffusion assay; format: functional, organism-based
How it was run: (§2)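 Urine collected by gentle bladder pressure 2 h after oral dosing of UTI89-infected CBA/J mice. 10 μl spotted on 7-mm filter discs, placed on fresh UTI89 lawns on LB agar. Clearance diameter measured after 24 h at 37°C. Urine drug level calculated from standard curves of discs holding known antibiotic concentrations.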

Escherichia coli [9] = conditions: UTI89, 5637, 2 to 3 ug/ml
Escherichia coli [10] = conditions: UTI89, Urinary bladder, 2 mg/kg
Escherichia coli [11] = conditions: UTI89, Urothelium, 2 mg/kg; remark: listed apart in the source
Escherichia coli [12] = assay: Antibacterial activity against uropathogenic Escherichia coli UTI89 infected in human 5637 cells assessed as decrease in intracellular bacterial level at 600 to 1000 ug/ml after 12 hrs by serial dilution method; format: functional, organism-based; how it was run: as §1
Escherichia coli [13] = assay: Antibacterial activity against uropathogenic Escherichia coli UTI89 assessed as inhibition of biofilm formation after 24 hrs by microtiterplate-based assay; format: functional, organism-based
How it was run: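 Biofilms of UTI89 formed for 48 h at 37°C without shaking in M9 (1:100 inoculum, triplicate wells). Fresh M9 ± drug (higher of two tested concentrations) then added for 24 h. Biomass stained with 0.1% crystal violet, solubilized in DMSO, read at A562, and expressed relative to untreated controls. Three independent experiments.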

[14] = Drug level in Escherichia coli UTI89-infected CBA/J mouse urine at 200 ug/kg, sc after 2 hrs; format: ADME, organism-based; conditions: in vivo, 0.2 mg/kg
How it was run: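 Urine was collected 2 h after dosing by gentle bladder pressure. 10-μl aliquots went onto 7-mm sterile filter discs laid on fresh UTI89 lawns on LB agar. Clearance diameters were read after 24 h at 37°C, and levels were calculated from standard curves of discs with known antibiotic concentrations.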

Escherichia coli [15] = assay: Antibacterial activity against uropathogenic Escherichia coli UTI89 infected in CBA/J mouse assessed as decrease in bacterial load in bladder at 700 ug/kg, po administered on day 3 postinfection daily for 3 days measured on day 9 post-inoculation; format: functional, organism-based; conditions: Urinary bladder
How it was run: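 Female CBA/J mice, 7–8 weeks old, inoculated transurethrally with ~10^7 CFU UTI89 (24-h static LB culture) in 50 μl PBS. From day 3, one oral gavage daily for 3 days, 50 μl; controls given water. On day 9, bladders homogenized in PBS with 0.025% Triton X-100 and plated on LB agar for CFU. 11 mice from two experiments; Mann-Whitney U test.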

Escherichia coli [16] = assay: Antibacterial activity against uropathogenic Escherichia coli UTI89 infected in human 5637 cells assessed as decrease in intracellular bacterial level at 12 to 100 ug/ml after 12 hrs by serial dilution method; format: functional, organism-based; how it was run: as §1
Escherichia coli [17] = assay: Antibacterial activity against uropathogenic Escherichia coli UTI89 infected in CBA/J mouse assessed as decrease in bacterial invasion into layers of urothelium at 700 ug/kg, po administered on day 3 postinfection daily for 3 days measured on day 9 post-inoculation in presence of Triton X-100; format: functional, organism-based
Escherichia coli [18] = assay: Antibacterial activity against pGEN-GFP carrying uropathogenic Escherichia coli UTI89 isolated from bladder samples of infected CBA/J mouse assessed as decrease in growth of intracellular bacterial community at 12 ug/ml treated 6 hrs postinfection measured after 18 hrs; format: functional, organism-based
How it was run: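 Bladders from female CBA/J mice taken 6 h after transurethral inoculation with GFP(LVA)-plasmid UTI89, then halved, splayed and pinned lumen-up under Ringer solution (pH 7.4). Drug combination added at 12 and 700 μg/ml. GFP-positive IBCs counted by fluorescence stereomicroscopy at set times up to 18 h. n = 8 mice per group; Mann-Whitney U test.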

[19] = Drug level in Escherichia coli UTI89-infected CBA/J mouse urine at 700 ug/kg, po after 2 hrs; format: ADME, organism-based; conditions: in vivo, 0.7 mg/kg; how it was run: as §2
Escherichia coli [20] = assay: Antibacterial activity against uropathogenic Escherichia coli UTI89 infected in CBA/J mouse assessed as decrease in bacterial invasion into layers of urothelium at 700 ug/kg, po administered on day 3 postinfection daily for 3 days measured on day 9 post-inoculation; format: functional, organism-based
Escherichia coli [21] = assay: Antibacterial activity against uropathogenic Escherichia coli UTI89 infected in human 5637 cells assessed as decrease in intracellular bacterial level at 800 to 1200 ug/ml after 12 hrs by serial dilution method; format: functional, organism-based
How it was run: (§3)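 UTI89 was grown 24 h static in LB (type 1 pili) and added to confluent 5637 monolayers at MOI ~15, spun 600 × g for 5 min. After 2 h at 37°C: gentamicin 100 μg/ml for 2 h, then 10 μg/ml for 14 h. Next, 12 h with antibiotic at two concentrations. Lysis in 0.4% Triton X-100, serial-dilution plating; titers relative to 800 μg/ml gentamicin. ≥3 independent assays in triplicate, mean ± SEM.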

Escherichia coli [22] = assay: Antibacterial activity against uropathogenic Escherichia coli UTI89 infected in human 5637 cells assessed as decrease in intracellular bacterial level at 400 to 700 ug/ml after 12 hrs by serial dilution method; format: functional, organism-based; how it was run: as §1
Escherichia coli [23] = assay: Antibacterial activity against uropathogenic Escherichia coli UTI89 infected in human 5637 cells assessed as decrease in intracellular bacterial level at 300 to 500 ug/ml after 12 hrs by serial dilution method; format: functional, organism-based; how it was run: as §3
Escherichia coli [24] = assay: Antibacterial activity against uropathogenic Escherichia coli UTI89 infected in CBA/J mouse assessed as decrease in bacterial invasion into layers of urothelium at 200 ug/kg, sc administered on day 3 postinfection daily for 3 days measured on day 9 post-inoculation in presence of Triton X-100; format: functional, organism-based
Escherichia coli [25] = assay: Antibacterial activity against uropathogenic Escherichia coli UTI89 infected in CBA/J mouse assessed as decrease in bacterial load in bladder at 200 ug/kg, sc administered on day 3 postinfection daily for 3 days measured on day 9 post-inoculation; format: functional, organism-based; conditions: Urinary bladder
Escherichia coli [26] = assay: Antibacterial activity against uropathogenic Escherichia coli UTI89 infected in human 5637 cells assessed as decrease in intracellular bacterial level at 400 to 800 ug/ml after 12 hrs by serial dilution method; format: functional, organism-based; how it was run: as §3
Escherichia coli [27] = assay: Antibacterial activity against uropathogenic Escherichia coli UTI89 infected in CBA/J mouse assessed as decrease in bacterial invasion into layers of urothelium at 200 ug/kg, sc administered on day 3 postinfection daily for 3 days measured on day 9 post-inoculation; format: functional, organism-based
Escherichia coli [28] = assay: Antibacterial activity against uropathogenic Escherichia coli UTI89 infected in human 5637 cells assessed as decrease in intracellular bacterial level at 1200 to 1600 ug/ml after 12 hrs by serial dilution method; format: functional, organism-based; how it was run: as §1
Escherichia coli [29] = assay: Antibacterial activity against uropathogenic Escherichia coli UTI89 infected in human 5637 cells assessed as decrease in intracellular bacterial level at 1000 to 2000 ug/ml after 12 hrs by serial dilution method; format: functional, organism-based; how it was run: as §1

| Molecule | Activity 5637 [1] | Activity 5637 [3] | Activity (Escherichia coli [4]) | further results |
| --- | --- | --- | --- | --- |
| C[C@H]1COc2c(N3CCN(C)CC3)c(F)cc3c(=O)c(C(=O)O)cn1c23.C[C@H]1COc2c(N3CCN(C)CC3)c(F)cc3c(=O)c(C(=O)O)cn1c23.O [LEVOFLOXACIN] | Toxic | Toxic | Active | inhibition (Escherichia coli [2]): Active |
| NC[C@H]1O[C@H](O[C@H]2[C@H](O)[C@@H](O[C@H]3O[C@H](CO)[C@@H](O)[C@H](N)[C@H]3O)[C@H](N)C[C@@H]2N)[C@H](O)[C@@H](O)[C@@H]1O [KANAMYCIN] | Toxic | Toxic | Active | inhibition (Escherichia coli [5]): Active |
| CN(C)[C@@H]1C(O)=C(C(N)=O)C(=O)[C@@]2(O)C(O)=C3C(=O)c4c(O)cccc4[C@@](C)(O)[C@H]3C[C@@H]12 [TETRACYCLINE] | Toxic | Toxic | Active | inhibition (Escherichia coli [6]): Active |
| O=C(O)c1cn(C2CC2)c2cc(N3CCNCC3)c(F)cc2c1=O [CIPROFLOXACIN] | Toxic | Toxic | Active | inhibition (Escherichia coli [7]): inactive; Activity (Escherichia coli [8]): Active; inhibition (Escherichia coli [9]): Active; inhibition (Escherichia coli [10]): Active; inhibition (Escherichia coli [11]): Active |
| CC1(C)S[C@@H]2[C@H](NC(=O)Cc3ccccc3)C(=O)N2[C@H]1C(=O)O [PENICILLIN G] | Toxic | Toxic | Active | inhibition (Escherichia coli [12]): Active; Biofilm inhibition activity (Escherichia coli [13]): Active |
| GENTAMICIN [listing 1 of 2 here] | Toxic | Toxic | – | Drug uptake [14]: 2 mg/mL |
| C[C@@H]1CN(c2c(F)c(N)c3c(=O)c(C(=O)O)cn(C4CC4)c3c2F)C[C@H](C)N1 [SPARFLOXACIN] | Toxic | Toxic | Active | inhibition (Escherichia coli [15]): Active; inhibition (Escherichia coli [16]): Active; Activity (Escherichia coli [8]): Active; inhibition (Escherichia coli [17]): Active; inhibition (Escherichia coli [18]): Active; Drug uptake [19]: 0.3 µg/mL; Biofilm inhibition activity (Escherichia coli [13]): Active; inhibition (Escherichia coli [20]): inactive |
| CCn1cc(C(=O)O)c(=O)c2ccc(C)nc21 [NALIDIXIC ACID] | Toxic | Toxic | Active | inhibition (Escherichia coli [21]): Active |
| CC1COc2c(N3CCN(C)CC3)c(F)cc3c(=O)c(C(=O)O)cn1c23 (centres undefined) [OFLOXACIN] | Toxic | Toxic | Active | inhibition (Escherichia coli [22]): Active |
| CCn1cc(C(=O)O)c(=O)c2cc(F)c(N3CCNCC3)cc21 [NORFLOXACIN] | Toxic | Toxic | Active | inhibition (Escherichia coli [23]): Active |
| GENTAMICIN [listing 2 of 2 here] | – | – | Active | inhibition (Escherichia coli [24]): Active; inhibition (Escherichia coli [25]): inactive; Activity (Escherichia coli [8]): Active; inhibition (Escherichia coli [26]): Active; inhibition (Escherichia coli [27]): inactive |
| CC1=C(C(=O)O)N2C(=O)[C@@H](NC(=O)[C@H](N)c3ccc(O)cc3)[C@H]2SC1 [CEFADROXIL] | Toxic | Toxic | Active | inhibition (Escherichia coli [28]): Active; Biofilm inhibition activity (Escherichia coli [13]): Active |
| O=C1CN(/N=C/c2ccc([N+](=O)[O-])o2)C(=O)N1 [NITROFURANTOIN] | Toxic | Toxic | Active | inhibition (Escherichia coli [23]): Active |
| NCC[C@H](O)C(=O)N[C@@H]1C[C@H](N)[C@@H](O[C@H]2O[C@H](CN)[C@@H](O)[C@H](O)[C@H]2O)[C@H](O)[C@H]1O[C@H]1O[C@H](CO)[C@@H](O)[C@H](N)[C@H]1O [AMIKACIN] | Toxic | Toxic | Active | inhibition (Escherichia coli [29]): Active |
| CCOc1ccc2ccccc2c1C(=O)N[C@@H]1C(=O)N2[C@@H]1SC(C)(C)[C@@H]2C(=O)O [NAFCILLIN] | Toxic | Toxic | Active | inhibition (Escherichia coli [28]): Active |
